Test results published in ChEMBL document CHEMBL5104181, “Development of Hydrogen Sulfide-Releasing Carbonic Anhydrases IX- and XII-Selective Inhibitors with Enhanced Antihyperalgesic Action in a Rat Model of Arthritis” (J Med Chem, 2022).
pKi: −log10 of the molar value. Calls of active or inactive are those of the source. No cut-off for these calls is given here.

Tests used:
[1] = target: Carbonic anhydrase 4 (Homo sapiens, UniProt P22748); assay: Inhibition of recombinant human CA4 pre-incubated for 15 mins by phenol red dye based stopped flow CO2 hydration assay
[2] = target: Carbonic anhydrase 1 (Homo sapiens, UniProt P00915); assay: Inhibition of recombinant human CA1 pre-incubated for 15 mins by phenol red dye based stopped flow CO2 hydration assay
[3] = target: Carbonic anhydrase 9 (Homo sapiens, UniProt Q16790); assay: Inhibition of recombinant human CA9 pre-incubated for 15 mins by phenol red dye based stopped flow CO2 hydration assay
[4] = target: Carbonic anhydrase 12 (Homo sapiens, UniProt O43570); assay: Inhibition of recombinant human CA12 pre-incubated for 15 mins by phenol red dye based stopped flow CO2 hydration assay
[5] = target: Carbonic anhydrase 2 (Homo sapiens, UniProt P00918); assay: Inhibition of recombinant human CA2 pre-incubated for 15 mins by phenol red dye based stopped flow CO2 hydration assay
[6] = Toxicity in Sprague-Dawley rat model of complete freund's adjuvant-induced arthritis assessed as effect on autonomical parameters at 30 mg/kg, po measured for 24 hrs by Irwin test; assay type: organism-based; details: in vivo
Outline: (§1)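 Single oral 30 mg/kg dose (1% CMC suspension) in CFA-arthritic Sprague Dawley rats; animals observed 24 h. Irwin screen in individual transparent cage scoring 26 autonomic, behavioral and neurological parameters; some signs recorded as present/absent, skin colour qualitatively, others semiquantitatively on observer scales (0 to +4, −4 to 0, or −4 to +4).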

[7] = tested on: Liver; assay: Induction of H2S release in rat liver microsomes assessed as Cmax of H2S release at 150 uM measured after 90 mins by methylene blue based UV-Vis spectrophotometer analysis; assay type: functional; details: Homogenate, in the assay text read “rat liver homogenate” for “rat liver microsomes”
Outline: (§2)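 Rat liver homogenized 1/20 w/v in ice-cold 50 mM potassium phosphate pH 7.4, diluted further 1:10; compound 150 μM final (30 mM DMSO stock) in airtight vials at 37 °C, 0–90 min. H2S trapped with zinc acetate, proteins precipitated with TCA, then N,N-dimethyl-p-phenylenediamine/FeCl3; methylene blue A667 after 30 min at 25 °C; Na2S calibration 1–250 μM; compound-free baseline; triplicate.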

[8] = tested on: Liver; assay: Induction of H2S release in rat liver microsomes assessed as half life of H2S release at 150 uM incubated for 90 mins by methylene blue based UV-Vis spectrophotometer analysis; assay type: functional; details: Homogenate, in the assay text read “rat liver homogenate” for “rat liver microsomes”; outline: as §2
[9] = tested on: Liver; assay: Induction of H2S release in rat liver microsomes at 150 uM incubated for 90 mins by methylene blue based UV-Vis spectrophotometer analysis; assay type: functional; details: Homogenate, in the assay text read “rat liver homogenate” for “rat liver microsomes”; outline: as §2
[10] = Toxicity in Sprague-Dawley rat model of complete freund's adjuvant-induced arthritis assessed as effect on neurological parameters at 30 mg/kg, po measured for 24 hrs by Irwin test; assay type: organism-based; details: in vivo; outline: as §1
[11] = Toxicity in Sprague-Dawley rat model of complete freund's adjuvant-induced arthritis assessed as effect on behavioral parameters at 30 mg/kg, po measured for 24 hrs by Irwin test; assay type: organism-based; details: in vivo; outline: as §1
[12] = tested on: Rattus norvegicus; assay: (§3) Antinociceptive activity against complete freund's adjuvant-induced arthritic Sprague-Dawley rat model assessed as reduction in mechanical hyperalgesia induced hypersensitivity at 10 to 30 mg/kg, po administered as single dose starting from day 14 post CFA injection and measured upto 75 mins by Paw pressure test; assay type: functional, organism-based; details: dose 10-30 mg/kg
[13] = tested on: Rattus norvegicus; assay: as §3, with “increase” for “reduction”, “weight tolerated on ipsilateral paw” for “mechanical hyperalgesia induced hypersensitivity”, “after 15 to 45” for “upto 75”; assay type: functional, organism-based; details: dose 10-30 mg/kg, time lower 15.0 min, time upper […]
[14] = tested on: Rattus norvegicus; assay: (§4) Antinociceptive activity against complete freund's adjuvant-induced arthritic Sprague-Dawley rat model assessed as reduction in spontaneous pain by measuring difference in weight tolerance on contralateral and ipsilateral paw administered orally as single dose starting from day 14 post CFA injection and measured after 30 to 45 mins by Incapacitance test; assay type: functional, organism-based; details: dose 1-30 mg/kg, route po, time lower 30.0 min, time upper […], DDE = dose-dependent effect
Outline: (§5)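 Sprague Dawley rats 200–250 g, CFA 50 μL intra-articular into left tibiotarsal joint on day 0 (saline controls). On day 14, single oral dose in 1% CMC (hybrids 1, 10, 30 mg/kg; single agents 13.23 or 17.71 mg/kg). Incapacitance apparatus, rats on hind paws on 65° inclined plane; Δ weight = contralateral minus ipsilateral load over time; 8 rats, two experimental sets, mean (SEM).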

[15] = tested on: Rattus norvegicus; assay: as §4, with “paw at 13.23 mg/kg, po” for “paw”, “administered” for “administered orally”, “after 15 to” for “after”, “30” for “30 to 45”; assay type: functional, organism-based; details: time 15-30 min; outline: as §5
[16] = tested on: Rattus norvegicus; assay: Antinociceptive activity against complete freund's adjuvant-induced arthritic Sprague-Dawley rat model assessed as increase in weight tolerated on ipsilateral paw at 13.23 mg/kg, po administered as single dose starting from day 14 post CFA injection and measured after 15 to 45 mins by Paw pressure test; assay type: functional, organism-based; details: time lower 15.0 min, time upper […]
[17] = tested on: Liver; assay: Induction of H2S release in rat liver microsomes assessed as Cmax of H2S release at 150 uM measured after 20 mins by methylene blue based UV-Vis spectrophotometer analysis; assay type: functional; details: Homogenate, in the assay text read “rat liver homogenate” for “rat liver microsomes”; outline: as §2
[18] = tested on: Rattus norvegicus; assay: Antinociceptive activity against complete freund's adjuvant-induced arthritic Sprague-Dawley rat model assessed as reduction in mechanical hyperalgesia induced hypersensitivity administered orally as single dose starting from day 14 post CFA injection and measured upto 75 mins by Paw pressure test; assay type: functional, organism-based; details: dose 1-30 mg/kg, route po, DDE = dose-dependent effect
[19] = tested on: Rattus norvegicus; assay: as §4, with “paw at 10 mg/kg, po” for “paw”, “administered” for “administered orally”, “upto 75” for “after 30 to 45”; assay type: functional, organism-based; outline: as §5

Carbonic anhydrase 1, sequence (P00915 whole entry): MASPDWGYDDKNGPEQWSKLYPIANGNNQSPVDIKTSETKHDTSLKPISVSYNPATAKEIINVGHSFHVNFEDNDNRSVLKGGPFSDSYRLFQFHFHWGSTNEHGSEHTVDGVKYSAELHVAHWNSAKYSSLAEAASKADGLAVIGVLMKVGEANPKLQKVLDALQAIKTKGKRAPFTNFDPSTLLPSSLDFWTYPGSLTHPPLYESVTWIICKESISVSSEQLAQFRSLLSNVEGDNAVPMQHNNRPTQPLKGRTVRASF
Carbonic anhydrase 4, sequence (P22748 whole entry): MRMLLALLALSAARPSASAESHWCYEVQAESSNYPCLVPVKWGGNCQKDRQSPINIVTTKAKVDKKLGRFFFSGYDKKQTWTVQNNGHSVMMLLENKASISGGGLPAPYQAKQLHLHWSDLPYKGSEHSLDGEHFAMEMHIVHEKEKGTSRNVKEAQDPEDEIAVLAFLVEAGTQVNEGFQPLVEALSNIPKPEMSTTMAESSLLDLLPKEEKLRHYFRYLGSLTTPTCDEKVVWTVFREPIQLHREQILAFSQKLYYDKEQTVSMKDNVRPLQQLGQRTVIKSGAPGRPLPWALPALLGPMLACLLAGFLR
Carbonic anhydrase 12, sequence (O43570 whole entry): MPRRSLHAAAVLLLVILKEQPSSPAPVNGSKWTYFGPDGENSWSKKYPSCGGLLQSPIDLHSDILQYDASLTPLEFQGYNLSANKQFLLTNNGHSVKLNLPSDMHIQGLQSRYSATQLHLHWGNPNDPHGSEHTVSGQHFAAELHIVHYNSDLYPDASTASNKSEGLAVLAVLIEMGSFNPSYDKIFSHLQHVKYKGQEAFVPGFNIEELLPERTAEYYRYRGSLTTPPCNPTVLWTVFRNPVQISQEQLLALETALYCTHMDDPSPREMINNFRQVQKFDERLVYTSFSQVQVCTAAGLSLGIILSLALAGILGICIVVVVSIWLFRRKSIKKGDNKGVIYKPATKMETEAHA

Structure (SMILES) | pKi [1] | pKi [2] | pKi [3] | pKi [4] | pKi [5] | Activity [6] | Cmax [7] | T1/2 [8] | Activity [9] | Activity [10] | Activity [11] | Activity [12] | Activity [13] | Activity [14] | Activity [15] | Activity [16] | Cmax [17] | Activity [18] | Activity [19]
NS(=O)(=O)c1ccc(CCN(Cc2ccc([N+](=O)[O-])cc2)C(=O)c2ccc(-c3cssc3=S)cc2)cc1 | < 5.00 | 5.13 | 7.44 | 7.48 | 6.04 |  |  |  |  |  |  |  |  |  |  |  |  |  | 
NS(=O)(=O)c1ccc(CCN(Cc2csc3ccccc23)C(=O)c2ccc(-c3cssc3=S)cc2)cc1 | 7.32 | < 5.00 | 8.62 | 8.10 | 5.61 | Non-Toxic | 7.9 µM | 4.3 min | Active | Non-Toxic | Non-Toxic | Active | Active | Dde |  |  |  |  | 
NS(=O)(=O)c1ccc(CCN(CCc2ccccc2)C(=O)c2ccc(-c3cssc3=S)cc2)cc1 | 6.61 | 5.36 | 6.90 | 8.02 | 6.18 |  |  |  |  |  |  |  |  |  |  |  |  |  | 
NS(=O)(=O)c1ccc(CCN(Cc2ccc(Cl)cc2)C(=O)c2ccc(-c3cssc3=S)cc2)cc1 | 6.37 | 5.26 | 7.62 | 8.01 | 5.53 |  |  |  |  |  |  |  |  |  |  |  |  |  | 
NS(=O)(=O)c1ccc(CCN(Cc2ccc(Br)cc2)C(=O)c2ccc(-c3cssc3=S)cc2)cc1 | 5.98 | 5.11 | 7.72 | 7.89 | 5.44 |  |  |  |  |  |  |  |  |  |  |  |  |  | 
COc1ccc(CN(CCc2ccc(S(N)(=O)=O)cc2)C(=O)c2ccc(-c3cssc3=S)cc2)cc1OC | 6.53 |  | 7.73 | 8.05 | 6.66 |  |  |  |  |  |  |  |  |  |  |  |  |  | 
CSc1ccc(CN(CCc2ccc(S(N)(=O)=O)cc2)C(=O)c2ccc(-c3cssc3=S)cc2)cc1 | 6.39 | 5.14 | 7.34 | 8.08 | 5.02 | Non-Toxic | 7.9 µM | 4.3 min | Active | Non-Toxic | Non-Toxic | Active | Active | Dde |  |  |  |  | 
COc1ccc(CN(CCc2ccc(S(N)(=O)=O)cc2)C(=O)c2ccc(-c3cssc3=S)cc2)cc1 | 5.80 | 5.65 | 7.30 | 7.12 | 6.23 |  |  |  |  |  |  |  |  |  |  |  |  |  | 
N#Cc1ccc(CN(CCc2ccc(S(N)(=O)=O)cc2)C(=O)c2ccc(-c3cssc3=S)cc2)cc1 | 7.34 | < 5.00 | 7.39 | 8.06 | 5.32 |  |  |  |  |  |  |  |  |  |  |  |  |  | 
O=C(O)c1ccc(-c2cssc2=S)cc1 |  |  |  |  |  |  |  | 3.1 min | Active |  |  |  |  |  | Active | Active | 12.1 µM |  | 
COc1cc([N+](=O)[O-])ccc1CN(CCc1ccc(S(N)(=O)=O)cc1)C(=O)c1ccc(-c2cssc2=S)cc1 | 5.39 | 5.17 | 8.39 | 8.11 | 5.53 | Non-Toxic | 7.9 µM | 4.3 min | Active | Non-Toxic | Non-Toxic |  |  | Dde |  |  |  | Dde | 
NS(=O)(=O)c1ccc(CCNCc2cccc3ccccc23)cc1 |  |  | 7.34 |  |  |  |  |  |  |  |  |  |  |  |  |  |  |  | 
NS(=O)(=O)c1ccc(CCN(Cc2ccccc2)C(=O)c2ccc(-c3cssc3=S)cc2)cc1 | 5.36 |  | 7.37 | 8.01 | 6.32 |  |  |  |  |  |  |  |  |  |  |  |  |  | 
NS(=O)(=O)c1ccc(CCN(Cc2ccc(F)cc2)C(=O)c2ccc(-c3cssc3=S)cc2)cc1 | < 5.00 | 5.27 | 7.33 | 7.19 | 6.22 |  |  |  |  |  |  |  |  |  |  |  |  |  | 
NS(=O)(=O)c1ccc(CCN(Cc2cccc3ccccc23)C(=O)c2ccc(-c3cssc3=S)cc2)cc1 | 6.61 | < 5.00 | 7.81 | 8.15 | 5.35 | Non-Toxic | 7.9 µM | 4.3 min | Active | Non-Toxic | Non-Toxic | Active | Active |  |  |  |  |  | Active
N#CCCN(CCc1ccc(S(N)(=O)=O)cc1)C(=O)c1ccc(-c2cssc2=S)cc1 | 6.28 | 6.37 | 7.54 | 8.04 | 7.22 |  |  |  |  |  |  |  |  |  |  |  |  |  | 
CN(C)c1ccc(CN(CCc2ccc(S(N)(=O)=O)cc2)C(=O)c2ccc(-c3cssc3=S)cc2)cc1 | 5.47 | 5.37 | 7.64 | 8.02 | 6.00 |  |  |  |  |  |  |  |  |  |  |  |  |  | 
